Screening results: PubChem BioAssay, several laboratories
A selection: hits, their analogues and other compounds. The true share with any hit is near 4.8%.
Jurkat NFkB inh = inhibitors of the PMA/ionomycin-induced NF-kB reporter in Jurkat cells; PMA/ionomycin-induced NF-kB luciferase reporter, luminescence; inhibition, % at 4 µM; 0.53% of 330,000 active; AID 435003; in the data active means inhibition above about 50%
HSF1 activator = increases HSF-1 driven luciferase reporter signal | NIH3T3-HGL HSF-1 luciferase reporter, MG132, 8 h; 100% = twice DMSO control signal | AID 504408 | 1.7% of 300,000 active | activation, % at 9 µM;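 active means mean replicate activation of at least 50% with a set share of replicates each reaching 50%; inconclusive means only one of those two conditions met; inactive means mean below 50% and too few replicates reaching it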;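 further: 0% = median of the neutral control wells and 100% = twice that signal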
697 NFkB inh = lowers PMA/ionomycin-induced NF-kB signal in 697 B cells. 697 B-cell NF-kB luciferase reporter, 16 h. inhibition, % at 4 µM. 0.33% of 330,000 active; in the data active means inhibition above about 35%
GPR7 antag = human neuropeptides B/W receptor 1 antagonism. P48145. GPR7-expressing cells, fluorescence antagonist assay. inhibition, % at 4.4 µM. 1.1% of 290,000 active. AID 1861; in the data active means inhibition above about 16%, passing the limit was not always enough;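 further: cells stimulated with the agonist NPW; 0% = agonist with vehicle and 100% = vehicle without agonist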
Target sequence (P48145 whole entry, looked up): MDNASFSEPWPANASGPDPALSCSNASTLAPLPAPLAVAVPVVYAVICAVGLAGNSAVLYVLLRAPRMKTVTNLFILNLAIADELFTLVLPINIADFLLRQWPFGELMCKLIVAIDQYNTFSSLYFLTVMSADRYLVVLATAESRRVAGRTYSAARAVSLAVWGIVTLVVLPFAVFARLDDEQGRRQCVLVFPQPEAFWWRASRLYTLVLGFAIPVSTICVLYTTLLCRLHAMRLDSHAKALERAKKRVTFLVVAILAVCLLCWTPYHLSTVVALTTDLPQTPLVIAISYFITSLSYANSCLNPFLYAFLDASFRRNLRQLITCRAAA
T cruzi inh = T. cruzi replication inhibition | T. cruzi beta-gal in NIH3T3, luminescence, 90 h | inhibition, % (test concentration not listed) | 1.4% of 300,000 active | AID 1885;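 active means mean inhibition across valid replicates above about 55%, limit read from the data; inconclusive means mean below that limit but half or more replicates reach it; inactive means mean below it, under half of replicates reach it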;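 further: signal also drops with host cell toxicity which is not excluded here; 0% = plate median of DMSO wells and 100% = zero luminescence signal; higher percent means less beta-gal luminescence so fewer parasites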
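System: NIH/3T3 fibroblasts plus reporter T. cruzi. Medium: DMEM plus 2% FBS. Probe or stimulus: 5000 reporter trypomastigotes per well. Compound: single 50 nL compound addition per well in DMSO. Incubation: co-culture of at least 90 h after 3 h attachment. Detection: GalScreen β-gal luminescence, detergent lysis, 60 min. Evaluation: parasite load inhibition, %.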
HSF1 inhib = HSF1 inhibition; activity change, negative = inhibition, % at 7.5 µM (by protocol); AID 2098; 0.77% of 300,000 active; NIH3T3-HGL HSE-luciferase, MG132-induced, luminescence 8 h; stronger effect = lower value;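 active means more than half of replicate wells show activity change below -50%, luminescence cut by over half; inconclusive means some wells, but at most half, below -50%; inactive means no replicate well below -50%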;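 further: luciferase reports HSF-1 transcriptional activity via heat shock element; 0% = median of DMSO wells and -100% = zero luminescence signal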
697 NFkB conf = lowers PMA/ionomycin-induced NF-kB signal in 697 B cells; shares compounds with 697 NFkB inh; 697 B-cell NF-kB luciferase, 16 h; inhibition, % at 4 µM; 35% of 2,000 active; AID 449746; in the data active means inhibition mostly above about 28%, no sharp cut-off; inactive means mostly below about 22%
* marks the source's active call; other numbers are inactive results; i = inactive; u = inconclusive; x = no result given.

SMILES | Jurkat NFkB inh | HSF1 activator | 697 NFkB inh | GPR7 antag | T cruzi inh | HSF1 inhib | 697 NFkB conf
CCSC1=C(C#N)C(c2ccc(C)s2)CC(=O)N1 (stereo not given) | -13 | 17 | -16 | -1 | 0 | 6 | x
Cc1cc(C)c2oc(=O)cc(CN3CCN(Cc4ccccc4)CC3)c2c1 | -17 | -5 | -13 | -11 | 52 | -8 | x
O=c1cc(N2CCN(c3cccc(Cl)c3)CC2)[nH]c(=O)n1C1CCCCC1 | 47 | -1 | 43* | 2 | 16 | -4 | 29
CC1Sc2ccc(S(=O)(=O)CCC(=O)N3CCCCC3)cc2NC1=O (stereo not given) | 10 | -15 | -29 | -9 | 16 | -6 | x
CC(OC(=O)c1ccc2c(=O)n3c(nc2c1)CCCCC3)C(N)=O (stereo not given) | -14 | 34 | -15 | -6 | -18 | 2 | x
Cc1cc(NC(=O)c2cc(-c3ccco3)on2)no1 | -2 | 9 | 37* | -7 | 10 | 10 | 18
O=C(NCc1ccco1)C1CCN(C(=O)c2ccc([N+](=O)[O-])cc2)CC1 | -8 | 16 | 11 | -15 | -6 | 3 | x
Cc1cc([N+](=O)[O-])nn1CCC(=O)Nc1nccs1 | 6 | -4 | 12 | -4 | -12 | 6 | x
CC(=O)c1cccc(NC(=O)COc2cc(C)on2)c1 | 1 | x | 24 | x | x | x | x
CCOc1ccc(S(=O)(=O)N2CCOCC2)cc1NC(=O)CSC(=S)N1CCCC1 | 10 | -21 | 22 | x | -5 | -6 | x
Clc1ccc(OCc2cc(-c3ccccc3)no2)c(Cl)c1 | -123 | -23 | -466 | -4 | 6 | -7 | -353
CCn1c(=O)cc(SCC(=O)N2CCN(C3CCCCC3)CC2)c2ccccc21 | 14 | 62* | 48* | -10 | 28 | 30 | 19
O=C(OCC(=O)N1CCN(C(=O)COC(=O)c2ccc(O)cc2O)CC1)c1ccc(O)cc1O | -1 | 1 | 39* | x | -5 | 0 | 12
O=C(Nc1cnn(Cc2ccc(F)cc2)c1)c1cc(-c2ccco2)on1 | -9 | -66 | 41* | -5 | -6 | -54* | -10
CCOC(=O)[C@H]1[C@H]2COc3ccccc3[C@@H]2N2C(=O)c3ccc(C)cc3NC(=O)[C@@]12C | 11 | x | 36* | x | x | x | 18
CCc1ccc(/C=C2\SC(=S)N(CCCC(=O)Nc3ccc(C(=O)O)cc3)C2=O)cc1 | -11 | -37 | 73* | 3 | 8 | -26 | 84*
Cn1nc(-c2ccc(Cl)cc2)nc2c(=O)n(C)c(=O)nc1-2 | 28 | -94 | -316 | -22 | 56* | -95* | -293
N/C(=N\OC(=O)c1ccc(Cl)cc1)c1[nH]ncc1Br | -138 | 1 | -394 | -12 | -4 | -9 | -275
N#CCSc1n[nH]c2nc3c(c(=O)n12)C1(CCCC1)Cc1ccccc1-3 | 1 | -3 | 37* | -3 | -4 | -5 | 4
COc1cc(CN2CCCC(N3CCc4ccccc4C3)C2)c(Cl)cc1O (stereo not given) | -17 | 1 | -8 | 5 | 50 | -3 | x
CCOC(=O)N1CCN(C(=O)CCCCn2c(=S)[nH]c3ccsc3c2=O)CC1 | -8 | -2 | 9 | -8 | 6 | -22 | x
Cn1cccc1C(=O)OCc1csc(-c2ccccc2)n1 | -121 | 63* | -292 | 0 | -6 | 15 | -341
O=C(c1ccoc1)N1CCC2(CC1)Oc1ccc(F)cc1C(=O)C21CC(c2ccc(Cl)cc2)=NO1 (stereo not given) | 18 | -15 | 36* | x | 34 | -2 | 19
COc1ccccc1-n1c(-c2ccc(F)cc2)coc1=O | -10 | -1 | 1 | -12 | -14 | 0 | x
CCCCCC/C=C/c1ccc(OC)c([C@H]2[C@H]3C=CC[C@@H](C)[C@@H]3C(=O)N2Cc2ccccc2)c1 | 9 | -2 | 68* | x | -15 | 7 | 28*
SMILES | Jurkat NFkB inh | HSF1 activator | 697 NFkB inh | GPR7 antag | T cruzi inh | HSF1 inhib | 697 NFkB conf
COC(=O)CC1(C(=O)OC)Oc2ccccc2C(=O)N1c1ccc(F)cc1F (stereo not given) | 10 | -2 | 3 | x | 3 | -2 | x
O=S(=O)(NCC1CN(S(=O)(=O)c2c(F)cccc2F)C1)c1ccc2c(c1)OCCO2 | 22 | x | -20 | x | x | x | x
Nc1ccc(Cc2nc3cc4ccccc4cc3[nH]2)cc1 | -83 | x | i | 0 | -12 | x | -344
COc1cc(/C=C/c2ccc3cccc(O)c3n2)cc(Cl)c1OC | 31 | 72* | -324 | 12 | 35 | 68 | -249
C(=N\Nc1nc(N2CCOCC2)nc(N2CCOCC2)n1)/c1cccnc1 | 0 | -5 | 30 | -1 | -16 | -5 | x
Cc1nn(-c2ccccc2)c2c1C(c1ccc([N+](=O)[O-])cc1)N1C(=N2)C(=O)Nc2ccccc21 (stereo not given) | -8 | 10 | -2 | -5 | 26 | -3 | x
Cc1ccc2c(CN3CCOCC3)cc(=O)oc2c1C | -13 | 8 | -11 | -2 | 0 | -5 | x
COc1cccc(C2/C(=C(/O)c3ccc4c(c3)CC(C)O4)C(=O)C(=O)N2CCCn2ccnc2)c1 (stereo not given) | -11 | 11 | -7 | -9 | -7 | 3 | x
O=C(O)c1ccc(NC(=S)NC(=O)c2ccc3ccccc3c2)cc1 | 4 | 27 | -68 | -5 | -8 | 16 | x
N#C/C(=C\c1c(F)cccc1Cl)c1nn(-c2ccccc2)c(-n2cccc2)c1C#N | -20 | 16 | -17 | -18 | 41 | 14 | x
COc1cc(NC(=O)c2cc3c(C)nc4ccccc4c3o2)cc(OC)c1OC | 13 | -52 | 37* | -8 | -3 | -51* | 44*
CCOc1ccc(-c2nnc(SCC(=O)Nc3cc(C)on3)o2)cc1 | -17 | -22 | 35 | -7 | 29 | -17 | 41*
O=C(c1cccc(S(=O)(=O)N2CCc3ccccc3C2)c1)N1CCN(c2ccc(O)cc2)CC1 | -5 | -4 | -30 | 0 | 20 | -3 | x
COC(=O)COc1ccc(S(=O)(=O)NCc2ccc3c(c2)OCO3)cc1 | -4 | 6 | -4 | -5 | -6 | -6 | x
CCN(CC)C(=S)SCC(=O)c1ccccc1 | -95 | 45 | -103 | -13 | -3 | 19 | x
CCn1c(=O)cc(SCC(=O)N2CCN(c3ccccc3OC)CC2)c2ccccc21 | -4 | 24 | 36* | 5 | 9 | 11 | 9
O=C(NCCC1CCCCN1S(=O)(=O)c1ccc(F)cc1)C(=O)NCc1ccccn1 (stereo not given) | 8 | 3 | 9 | x | 5 | 2 | x
NC(=O)c1ccc(-n2nnnc2Oc2ccccc2C(=O)N2CCOCC2)cc1 | 12 | -1 | 3 | -7 | -27 | -2 | x
COC(=O)c1ccccc1NC(=S)N(Cc1ccc2c(c1)OCO2)Cc1cc2cc(OC)ccc2[nH]c1=O | -3 | 21 | 15 | -6 | 51 | 9 | x
NC(=S)COc1ccccc1 | -4 | 11 | -1 | -19 | -17 | -7 | x
CCCOc1ccc(-c2c(=O)n(O)c3ccccc3[n+]2[O-])cc1 | -79 | 44 | -141 | -8 | 5 | 41 | x
